# Experimental data: PubChem BioAssay AID504382 (The Scripps Research Institute Molecular Screening Center, 2011)
# Among all 2,500 compounds or so, about 460 (18%) were called active. Only a sample is shown. A number with no mark means an inactive call.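 Rule for the calls: active = mean activation above a cutoff of low control average plus 3 SD from the earlier screen (cut at about 12% in these data); inactive = the rest.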
# Assay: IANBD-channel fluorescence artefacts in buffer – biochemical, artefact control for cardiac RTF calcium sensitizer project, confirmation (AID 504382)
# Conditions: IANBD fluorescence interference counterscreen, EC20 Ca2+, at 7.2 µM, stronger effect = higher value, scaled: EC20 calcium 0, EC100 calcium 100
# Procedure, shortened: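 Medium: MOPS/KCl/MgCl2/EGTA/NTA/DTT buffer, pH 7.2 | Reagent: EC20 calcium, 0.472 mM | Compound dosing: 7.2 µM single dose | Times: 15 min compound exposure at 25 °C | Signal: Fluorescence, 480/540 nm | Measure: Interference relative to controls | Repeats: Triplicate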
row,SMILES,fluorescence artifact activation
1,CN(C)c1ccc(/C=C2\SC(=O)N(CC(O)Cn3c4ccccc4c4ccccc43)C2=O)cc1 (stereo not given),5.59%
2,CCOC(=O)c1ccc(-c2c(-c3ccc4c(c3)OCO4)noc2C)cc1F,0.96%
3,c1ccc2c(c1)CCCN2Cc1nnc2n1CCCCC2,37% (active)
4,N#C/C(=C\c1ccc(N2CCCCC2)o1)C(N)=O,2.99%
5,Cc1cnc(C(=O)Nc2nnc(SCc3c(Cl)cccc3Cl)s2)cn1,1.18%
6,NC(=O)c1c[nH]c2ccccc12,288% (active)
7,COc1ccc(-c2noc(CCC(=O)NCCc3ccccc3)n2)cc1,0.2%
8,CCCCOc1cccc(C2C(C(=O)c3cccs3)=C(O)C(=O)N2Cc2cccnc2)c1 (stereo not given),-0.01%
9,CCOc1ccc(-n2c(SCC(=O)Nc3ccc(OC)cc3OC)nc3c(c2=O)SCC3)cc1,0.76%
10,Cc1cc(=O)oc2cc(OCC(=O)OCC(=O)NC(C)C)ccc12,-0.02%
11,O=C(COC(=O)C1CC2C=CC1C2)Nc1cccc(S(=O)(=O)N2CCCCCC2)c1 (stereo not given),-0.04%
12,COc1ccc(CNC(=O)C(C#N)c2nc3ccccc3nc2N2CCCC2)cc1 (stereo not given),-0.08%
13,CS(=O)(=O)Nc1nc2n(n1)C(c1ccccc1)C=C(c1ccc(Br)cc1)N2 (stereo not given),13% (active)
14,C[C@H](O)C(=O)C1=Nc2c(nc(N)[nH]c2=O)NC1,0.04%
15,CCC12CN3CCN(CC(C3)/C1=N\NC(=O)Nc1ccccc1)C2,-0.04%
16,Nc1nc(SCC(=O)Nc2ccc(Cl)cc2)[nH]c(=O)c1-c1ccccc1,0.2%
17,Cc1cccc(N2CCN(C(=O)Cn3nc(Cc4ccncc4)c4ccccc4c3=O)CC2)c1C,4.88%
18,COC(=O)N/N=C/c1cccnc1,0.05%
19,CC(=O)Nc1ccc(S(=O)(=O)N2CCN3CCCC3C2)cc1 (stereo not given),-0.04%
20,COc1cc(N2CCCC2)c(OC)cc1/C=C(/C#N)c1cccc(Br)c1,-0.03%
21,CCC(C)[C@H](NC(=O)N1CCC(C)CC1)C(=O)OC (stereo not given in full),-0.05%
22,O=c1oc2ccccc2cc1-c1ccc(O)cc1O,30.6% (active)
23,O=S(=O)(O)c1nc2ccccc2n1Cc1ccccc1,16.5% (active)
24,Cc1ccc(-c2csc(NC(=O)CSc3nc4ccccc4o3)n2)cc1,0.77%

row,SMILES,fluorescence artifact activation
1,CCN(C(=O)c1cc2ccccc2oc1=O)c1ccccc1,1.56%
2,CCOC(=O)c1ccc[n+](CC(=O)Nc2cc(C(F)(F)F)ccc2Cl)c1,2.39%
3,Cc1cc(NC(=O)CCC(=O)N(CCC(C)C)C(C(=O)NC2CCCC2)c2cccnc2)no1 (stereo not given),0%
4,COc1cc(/C=C(\C#N)c2nc3ccccc3o2)ccc1O,0.62%
5,Nc1c(C(=O)Nc2ccccc2F)sc2nc(Cc3ccccc3)cc(C(F)(F)F)c12,0.07%
6,Cc1ccc(Cl)c2c(N=Nc3ccccc3)c(O)[nH]c12,0.17%
7,O=C(Nc1ccc(Cl)cn1)C1COc2ccccc2O1 (stereo not given),14.7% (active)
8,CC(C)c1ccc(C2c3[nH]c4ccccc4c3C[C@H]3C(=O)N(c4ccccc4C(=O)N4CCC(C(=O)O)CC4)C(=O)N23)cc1 (stereo not given in full),0.07%
9,COc1ccc(N2C(=O)[C@@H]3[C@H](C2=O)[C@H](C(C)=O)N2c4ccccc4C=C[C@@H]32)cc1,0.08%
10,O[C@@H]1CN(C2CCCCC2)CC[C@H]1N1CCN(CCc2ccccc2)CC1,7.79%
11,COc1cc(OC)c(C(=O)NC2CCCCCC2)cc1OC,-0.01%
12,CC1(C)CC(=O)c2sc(NC(=O)Cc3cccs3)nc2C1,0.43%
13,O=C(CN1CCN(c2ccccc2)CC1)Nc1cccc(C(F)(F)F)c1,0.02%
14,CCN1CCN(Cc2c(O)ccc3c2O/C(=C\C=C\c2ccccc2OC)C3=O)CC1,1.64%
15,COc1cc(CCCN2C(=S)NC[C@@H]2CC2CCCCC2)cc(OC)c1OC,7.7%
16,Cc1[nH]nc2c1C(c1cc(Br)cs1)C(C#N)=C(N)O2 (stereo not given),0.04%
17,COC(=O)c1ccc2c(c1)NC1=C(C(=O)CC(C)(C)C1)C(c1ccncc1)N2 (stereo not given),0.26%
18,O=C(O)c1cc(-c2ccc(/C=C3/SC(=S)N(Cc4ccccc4)C3=O)o2)ccc1Cl,0.02%
19,O=C1c2cccc3c([N+](=O)[O-])ccc(c23)C(=O)N1Cc1cccnc1,0.04%
20,COc1ccc(C2=NN(C(=O)CSc3ncccn3)C(c3ccc(C)cc3)C2)cc1 (stereo not given),202% (active)
21,CCOC(=O)c1c(NC(=O)COC(=O)Cc2ccccc2[N+](=O)[O-])sc(C(=O)N(C)C)c1C,-0.03%
22,CCn1c(CNc2ccc(C(=O)O)cc2)nc2ccccc21,-0.08%
23,Cc1cc(NS(C)(=O)=O)c(=O)n(Cc2cccc(F)c2)c1,0.35%
24,O=c1cc2c(c(-c3ccccc3)n1Cc1ccccc1)[C@H](CCO)NC2,0.32%

row,SMILES,fluorescence artifact activation
1,CCN(CC)c1nc2ccccc2nc1C(C#N)C(=O)NCCc1ccccc1 (stereo not given),164% (active)
2,CC(=O)Nc1ccc(N=Cc2nc(-c3ccc(C)cc3)oc2O)cc1,8.23%
3,O=C(OCCN1C(=O)c2cccc3c(N4CCOCC4)ccc(c23)C1=O)c1ccc(Cl)cc1Cl,8.85%
4,O=C(CCc1ccc(S(=O)(=O)NCCc2ccccc2)cc1)N1CCN(Cc2ccc3c(c2)OCO3)CC1,-0.04%
5,Cn1c(NC(=O)C[n+]2cc(-c3ccc(Cl)cc3)n3c2CCC3)cc(=O)n(C)c1=O,1.86%
6,COc1cc(/C=C2/SC(=S)N(CCC(=O)Nc3ccccc3)C2=O)cc(OC)c1OC,0.06%
7,Cc1c2ccccc2nc2c(F)c(N(C)C)c(F)c(F)c12,0.16%
8,O=C(O)/C=C/C(=O)NCc1csc2ccccc12,94.3% (active)
9,COc1cccc(/C=N/Nc2nnc3c(n2)[nH]c2ccccc23)c1OC,0.23%
10,O=C1/C(=C/c2cccc(F)c2)Oc2cc(O)ccc21,-0.06%
11,CCN(CC)CCN1C(=O)c2cccc3cc(N)cc(c23)C1=O,24.6% (active)
12,O=[N+]([O-])c1ccc(/C=C/C2=NN(c3ccccc3)C(c3ccco3)C2)cc1 (stereo not given),6.35%
13,Nc1ccc(S(N)(=O)=O)cc1N,196% (active)
14,COC(=O)c1c(=O)n(O)c2ccc(OC)cc2[n+]1[O-],0.04%
15,Cc1ccc(CNC(=O)CCn2cc(-c3ccc(C)cc3)nc2-c2ccncc2)cc1,18.1% (active)
16,CCCCOC(=O)Nc1nnc(C(C)C)s1,148% (active)
17,O=C(CCc1nc2sc3c(c2c(=O)[nH]1)CCCC3)Nc1ccccc1Cl,31.9% (active)
18,CCOC(=O)/C(=N\Nc1ccc(C(C)=O)cc1)c1csc(Nc2ccccc2)n1,-0.08%
19,Cc1cc(N2CCCC2)ccc1/C=C1\NC(=S)N(C)C1=O,5.61%
20,CCN(CC)c1ccc(/C=C2\C(=O)c3ccc(C(=O)O)cc3C2=O)cc1,8.82%
21,O=C(Cc1ccc(NC(=O)C2CCCN(C(=O)C3CCCCC3)C2)cc1)Nc1cccc(C(=O)N2CCCC2)c1 (stereo not given),0.41%
22,CCC1(O)C(=O)OCc2c1cc1n(c2=O)Cc2cc3cc(O)ccc3nc2-1 (stereo not given),0.27%
23,CN(C)c1ccc(/C=C/C(=O)c2ccc3c(c2)OCO3)cc1,2.49%
24,CN(C)C(CNC(=O)CSc1nc2ccccc2c(=O)n1Cc1ccco1)c1ccccc1 (stereo not given),-0.06%

row,SMILES,fluorescence artifact activation
1,O=[N+]([O-])c1ccc(NN=Cc2cccc3ccccc23)nc1,7.52%
2,CCN(CC)c1ccc(/C=C(\C#N)C(=O)c2ccc(Br)cc2)cc1,-0.11%
3,COc1ccc(OC)c(NC(=O)NCCc2cccc(Cl)c2)c1,0.03%
4,O=C(C1=C[C@@H](c2ccc(Br)cc2)C[C@@H](OCc2ccc(CO)cc2)O1)N1CCN(Cc2ccc3c(c2)OCO3)CC1,0.02%
5,Cc1cccc(Nc2c([N+](=O)[O-])c(=O)oc3ccccc23)c1,7.76%
6,COc1ccc2[nH]c(C)c(CCN(Cc3cccs3)C(=S)Nc3ccc(F)cc3)c2c1,1.01%
7,COc1cc2c(cc1[N+](=O)[O-])-c1ccccc1C2,70.4% (active)
8,Cc1ccc(NC(=O)CO/N=C/c2ccc(N(C)C)cc2)cc1,0.03%
9,COc1ccc(C2C(C#N)=C(N)SC(N)=C2C#N)cc1OC,0.15%
10,Cc1ccc(/C=C/C(=O)N2CCN(S(=O)(=O)c3ccc(C)c(C)c3)CC2)o1,2.09%
11,Cc1ccc(NC(=O)COC(=O)c2csc3c2CCC(C)C3)cc1S(=O)(=O)N1CCCCC1 (stereo not given),1.08%
12,O=C1CCNc2ccc(-c3ccccc3)cc21,0.1%
13,N#C/C(=C\C=C\c1ccccc1)c1nc(-c2ccc3c(c2)OCO3)cs1,0.13%
14,OCCN(CCO)c1nc(N2CCCCC2)c2nc(N(CCO)CCO)nc(N3CCCCC3)c2n1,11.3%
15,CC1CC(C)CN(C(=O)COC(=O)CCc2nc3ccccc3c(=O)[nH]2)C1 (stereo not given),-0.03%
16,C#CC[N+](C)(C)CCCCCCCCCC,13.8% (active)
17,CC(C)CN1CCN(Cc2cccn2-c2ccc(Cl)cn2)CC1CCO (stereo not given),26.8% (active)
18,CCCc1cc(=O)oc2c3c(cc(OCC(=O)N[C@@H](CSC)C(=O)O)c12)OC(C)(C)CC3,14.3% (active)
19,CCC12OC(=N)C(C#N)(C1C)C(C#N)(C#N)C(c1ccccc1)O2 (stereo not given),-0.03%
20,O=C(O)C(c1ccccc1)N1C(=O)/C(=C\c2ccc(-c3ccc(Br)cc3)o2)SC1=S (stereo not given),68.3% (active)
21,NC(N)=NCc1cccc(I)c1,0.57%
22,N#C/C(=C/c1ccc(N2CCOCC2)o1)C(=O)N1CCOCC1,0.41%
23,O=C(NCc1ccccc1)c1ccc(N2CCC3(CC2)CC(c2ccccc2)=NO3)c([N+](=O)[O-])c1,-0.07%
